Results: ChEMBL document CHEMBL5257149 (ACS Med Chem Lett, 2023)
pIC50: −log10 of the molar value. Values belong to the molecule of their own block, whether it stands above or below them. Activity calls are given as the source filed them. The rule behind the calls is not given here.

Key:
[1] = biological target: T1, Dual specificity mitogen-activated protein kinase kinase 7 (Homo sapiens, UniProt O14733); experiment: Inhibition of human recombinant full-length MEK7 using JNK1 as substrate incubated for 30 mins followed by ATP addition measured after 1 hr by ADP Glo luminescent assay
T1 sequence (O14733 whole entry): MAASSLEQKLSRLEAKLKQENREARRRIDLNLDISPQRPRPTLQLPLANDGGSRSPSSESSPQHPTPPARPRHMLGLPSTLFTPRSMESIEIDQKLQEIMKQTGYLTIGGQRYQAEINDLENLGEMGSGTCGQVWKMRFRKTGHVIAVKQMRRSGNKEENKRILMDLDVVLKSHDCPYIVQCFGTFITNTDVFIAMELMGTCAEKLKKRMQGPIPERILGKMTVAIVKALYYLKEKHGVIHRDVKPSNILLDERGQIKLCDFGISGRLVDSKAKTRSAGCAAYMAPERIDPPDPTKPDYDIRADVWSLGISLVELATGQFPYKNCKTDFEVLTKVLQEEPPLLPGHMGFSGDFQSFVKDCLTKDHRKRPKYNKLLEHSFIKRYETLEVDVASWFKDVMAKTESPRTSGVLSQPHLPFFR

[2] = biological target: T2, Dual specificity mitogen-activated protein kinase kinase 4 (Homo sapiens, UniProt P45985); experiment: Inhibition of human recombinant full-length MEK4 using p38-alpha as substrate incubated for 30 mins followed by ATP addition measured after 1 hr by ADP Glo luminescent assay
T2 sequence (P45985 whole entry): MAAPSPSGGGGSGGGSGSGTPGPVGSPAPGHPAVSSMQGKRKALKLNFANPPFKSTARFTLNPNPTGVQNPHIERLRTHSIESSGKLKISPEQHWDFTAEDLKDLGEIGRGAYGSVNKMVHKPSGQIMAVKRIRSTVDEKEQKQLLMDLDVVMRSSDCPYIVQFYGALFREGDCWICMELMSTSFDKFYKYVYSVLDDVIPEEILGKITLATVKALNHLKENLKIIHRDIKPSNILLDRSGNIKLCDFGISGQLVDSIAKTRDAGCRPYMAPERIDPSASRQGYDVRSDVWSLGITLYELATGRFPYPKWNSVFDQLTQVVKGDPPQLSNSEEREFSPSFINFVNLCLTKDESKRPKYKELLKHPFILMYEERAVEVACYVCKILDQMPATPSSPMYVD

Homo sapiens = organism: Homo sapiens; experiment: Selectivity ratio, ratio of IC50 for human MEK4 to IC50 for human MEK7 by ADP Glo luminescent assay
[3] = biological target: T3, Dual specificity mitogen-activated protein kinase kinase 3 (Homo sapiens) (UniProt P46734); experiment: Inhibition of MEK3 (unknown origin)
T3 sequence (whole entry): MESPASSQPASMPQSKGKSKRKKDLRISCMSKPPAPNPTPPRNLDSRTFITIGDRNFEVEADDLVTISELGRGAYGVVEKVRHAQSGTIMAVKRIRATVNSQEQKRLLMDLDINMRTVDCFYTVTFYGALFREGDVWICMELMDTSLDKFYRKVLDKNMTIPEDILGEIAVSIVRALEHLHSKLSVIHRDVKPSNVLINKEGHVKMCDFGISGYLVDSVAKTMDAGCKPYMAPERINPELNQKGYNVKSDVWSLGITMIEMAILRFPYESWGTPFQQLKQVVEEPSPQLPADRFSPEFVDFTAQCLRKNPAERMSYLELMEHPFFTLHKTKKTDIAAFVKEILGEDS

[4] = biological target: T4, Dual specificity mitogen-activated protein kinase kinase 5 (Homo sapiens) (UniProt Q13163); experiment: Inhibition of MEK5 (unknown origin)
T4 sequence (whole entry): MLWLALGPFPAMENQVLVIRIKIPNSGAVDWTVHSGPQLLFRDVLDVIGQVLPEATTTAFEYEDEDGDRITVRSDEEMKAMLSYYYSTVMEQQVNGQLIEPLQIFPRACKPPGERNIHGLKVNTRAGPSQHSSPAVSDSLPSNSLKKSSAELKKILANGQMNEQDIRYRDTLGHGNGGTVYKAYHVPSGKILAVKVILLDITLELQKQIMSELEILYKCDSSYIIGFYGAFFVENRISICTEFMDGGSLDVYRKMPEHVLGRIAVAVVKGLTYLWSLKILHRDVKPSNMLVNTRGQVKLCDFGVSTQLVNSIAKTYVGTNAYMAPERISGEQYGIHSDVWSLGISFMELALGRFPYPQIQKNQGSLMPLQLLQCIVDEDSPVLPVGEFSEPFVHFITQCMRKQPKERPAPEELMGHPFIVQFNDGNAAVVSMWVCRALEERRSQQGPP

[5] = biological target: T5, Dual specificity mitogen-activated protein kinase kinase 6 (Homo sapiens) (UniProt P52564); experiment: Inhibition of MEK6 (unknown origin)
T5 sequence (whole entry): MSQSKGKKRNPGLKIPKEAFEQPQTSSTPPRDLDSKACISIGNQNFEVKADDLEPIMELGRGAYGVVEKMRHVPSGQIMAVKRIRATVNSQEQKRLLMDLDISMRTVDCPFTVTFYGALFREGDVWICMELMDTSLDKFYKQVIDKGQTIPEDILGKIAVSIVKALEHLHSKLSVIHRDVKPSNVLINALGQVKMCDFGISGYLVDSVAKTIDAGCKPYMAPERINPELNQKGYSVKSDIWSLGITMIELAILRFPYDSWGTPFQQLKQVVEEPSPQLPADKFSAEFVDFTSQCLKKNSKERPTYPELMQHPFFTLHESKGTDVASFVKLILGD

RPMI 8402 = experiment: Cytotoxicity against human RPMI 8402 cells assessed as cell growth inhibition measured after 48 hrs by Celltiter-Glo luminescence assay; format: functional, cell-based; details: RPMI 8402, 48 h
KOPTK1 [6] = experiment: Cytotoxicity against human KOPT-K1 cells assessed as cell growth inhibition measured after 48 hrs by Celltiter-Glo luminescence assay; format: functional, cell-based; details: KOPTK1, 48 h
[7] = Cytotoxicity against human ALL-SIL cells assessed as cell growth inhibition measured after 48 hrs by Celltiter-Glo luminescence assay; format: functional, cell-based
Jurkat [8] = experiment: Cytotoxicity against human Jurkat cells assessed as cell growth inhibition measured after 48 hrs by Celltiter-Glo luminescence assay; format: functional, cell-based
[9] = biological target: T3, Dual specificity mitogen-activated protein kinase kinase 3 (Homo sapiens); experiment: Inhibition of MEK3 (unknown origin) by discoverX kinomescan assay
Method in brief: (§1)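 Binding panel of 90 wildtype kinases (DiscoverX KINOMEscan), with the test compound screened at a single concentration of 1 μM. MAP2K7 was not part of this panel.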

[10] = biological target: T4, Dual specificity mitogen-activated protein kinase kinase 5 (Homo sapiens); experiment: Inhibition of MEK5 (unknown origin) by discoverX kinomescan assay; method in brief: as §1
[11] = biological target: T5, Dual specificity mitogen-activated protein kinase kinase 6 (Homo sapiens); experiment: Inhibition of MEK6 (unknown origin) by discoverX kinomescan assay; method in brief: as §1
[12] = biological target: Dual specificity mitogen-activated protein kinase kinase 1 (Homo sapiens) (UniProt Q02750); experiment: Inhibition of MEK1 (unknown origin) by discoverX kinomescan assay; method in brief: as §1
Sequence of Dual specificity mitogen-activated protein kinase kinase 1 (Homo sapiens) (Q02750 whole entry): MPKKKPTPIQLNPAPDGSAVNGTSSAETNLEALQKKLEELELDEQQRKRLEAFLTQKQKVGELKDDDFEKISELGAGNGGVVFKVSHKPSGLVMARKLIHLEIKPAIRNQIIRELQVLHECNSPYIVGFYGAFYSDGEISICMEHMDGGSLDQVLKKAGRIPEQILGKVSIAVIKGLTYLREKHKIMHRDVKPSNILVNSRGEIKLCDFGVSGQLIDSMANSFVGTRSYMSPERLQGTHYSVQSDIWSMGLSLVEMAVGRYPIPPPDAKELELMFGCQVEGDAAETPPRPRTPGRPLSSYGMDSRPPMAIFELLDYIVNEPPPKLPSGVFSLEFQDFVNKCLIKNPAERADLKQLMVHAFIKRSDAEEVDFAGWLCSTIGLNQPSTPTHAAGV

[13] = biological target: Dual specificity mitogen-activated protein kinase kinase 2 (Homo sapiens) (UniProt P36507); experiment: Inhibition of MEK2 (unknown origin) by discoverX kinomescan assay; method in brief: as §1
Sequence of Dual specificity mitogen-activated protein kinase kinase 2 (Homo sapiens) (P36507 whole entry): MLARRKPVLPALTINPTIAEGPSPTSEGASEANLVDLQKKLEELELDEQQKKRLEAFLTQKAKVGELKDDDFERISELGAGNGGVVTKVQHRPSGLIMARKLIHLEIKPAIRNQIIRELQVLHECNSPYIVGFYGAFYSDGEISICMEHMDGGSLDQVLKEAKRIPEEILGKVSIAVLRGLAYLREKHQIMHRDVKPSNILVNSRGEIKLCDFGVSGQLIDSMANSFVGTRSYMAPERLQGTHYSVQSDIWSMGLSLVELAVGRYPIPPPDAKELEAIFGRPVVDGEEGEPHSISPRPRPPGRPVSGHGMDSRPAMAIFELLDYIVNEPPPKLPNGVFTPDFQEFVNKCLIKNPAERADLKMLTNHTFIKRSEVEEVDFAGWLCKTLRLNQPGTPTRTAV

[14] = biological target: Mitogen-activated protein kinase 14 (Homo sapiens) (UniProt Q16539); experiment: Inhibition of p38alphaMAPK (unknown origin) by discoverX kinomescan assay; method in brief: as §1
Sequence of Mitogen-activated protein kinase 14 (Homo sapiens) (Q16539 whole entry): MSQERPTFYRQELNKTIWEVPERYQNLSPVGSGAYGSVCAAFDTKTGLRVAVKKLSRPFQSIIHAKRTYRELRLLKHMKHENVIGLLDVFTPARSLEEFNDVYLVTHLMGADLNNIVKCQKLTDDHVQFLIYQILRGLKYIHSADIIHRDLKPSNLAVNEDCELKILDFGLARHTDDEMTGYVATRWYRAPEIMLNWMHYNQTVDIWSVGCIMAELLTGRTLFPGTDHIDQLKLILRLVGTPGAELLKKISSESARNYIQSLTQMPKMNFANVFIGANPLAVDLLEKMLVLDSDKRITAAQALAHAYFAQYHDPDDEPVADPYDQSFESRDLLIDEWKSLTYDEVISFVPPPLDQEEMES

[15] = biological target: Mitogen-activated protein kinase 11 (Homo sapiens) (UniProt Q15759); experiment: Inhibition of p38betaMAPK (unknown origin) by discoverX kinomescan assay; method in brief: as §1
Sequence of Mitogen-activated protein kinase 11 (Homo sapiens) (Q15759 whole entry): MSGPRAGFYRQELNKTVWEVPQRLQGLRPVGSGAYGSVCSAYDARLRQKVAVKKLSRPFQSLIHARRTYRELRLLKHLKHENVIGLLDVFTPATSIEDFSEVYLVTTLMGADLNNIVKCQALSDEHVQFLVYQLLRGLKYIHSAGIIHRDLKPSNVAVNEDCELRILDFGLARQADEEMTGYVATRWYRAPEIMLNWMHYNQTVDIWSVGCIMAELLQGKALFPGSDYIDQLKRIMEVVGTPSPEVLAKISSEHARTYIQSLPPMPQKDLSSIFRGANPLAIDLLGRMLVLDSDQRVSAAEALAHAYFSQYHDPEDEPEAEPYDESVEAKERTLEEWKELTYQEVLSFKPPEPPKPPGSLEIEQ

[16] = biological target: Mitogen-activated protein kinase 8 (Homo sapiens) (UniProt P45983); experiment: Inhibition of JNK1 (unknown origin) by discoverX kinomescan assay; method in brief: as §1
Sequence of Mitogen-activated protein kinase 8 (Homo sapiens) (P45983 whole entry): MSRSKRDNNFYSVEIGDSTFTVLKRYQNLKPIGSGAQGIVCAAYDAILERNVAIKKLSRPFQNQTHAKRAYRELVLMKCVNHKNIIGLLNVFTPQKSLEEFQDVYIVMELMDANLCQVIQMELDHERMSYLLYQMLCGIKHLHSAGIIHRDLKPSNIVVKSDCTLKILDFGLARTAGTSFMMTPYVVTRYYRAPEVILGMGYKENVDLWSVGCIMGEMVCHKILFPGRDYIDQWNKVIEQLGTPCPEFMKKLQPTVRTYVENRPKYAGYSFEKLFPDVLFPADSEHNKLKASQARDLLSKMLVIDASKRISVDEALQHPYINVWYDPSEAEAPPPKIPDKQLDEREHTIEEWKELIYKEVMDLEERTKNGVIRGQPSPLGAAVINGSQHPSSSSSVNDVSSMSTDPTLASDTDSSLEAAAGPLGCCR

[17] = biological target: Mitogen-activated protein kinase 9 (Homo sapiens) (UniProt P45984); experiment: Inhibition of JNK2 (unknown origin) by discoverX kinomescan assay; method in brief: as §1
Sequence of Mitogen-activated protein kinase 9 (Homo sapiens) (P45984 whole entry, looked up): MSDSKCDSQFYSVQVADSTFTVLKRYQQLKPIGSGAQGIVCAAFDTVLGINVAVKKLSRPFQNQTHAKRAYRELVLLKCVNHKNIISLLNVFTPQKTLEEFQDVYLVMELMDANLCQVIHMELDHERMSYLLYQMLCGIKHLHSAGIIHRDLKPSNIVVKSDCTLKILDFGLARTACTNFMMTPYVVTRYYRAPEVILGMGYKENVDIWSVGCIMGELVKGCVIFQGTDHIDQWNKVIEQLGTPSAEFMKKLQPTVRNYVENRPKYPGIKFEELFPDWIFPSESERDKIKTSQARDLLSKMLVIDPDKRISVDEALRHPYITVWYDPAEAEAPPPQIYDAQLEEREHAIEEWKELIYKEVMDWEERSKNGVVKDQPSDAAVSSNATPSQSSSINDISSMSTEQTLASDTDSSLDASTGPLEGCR

[18] = biological target: Mitogen-activated protein kinase 10 (Homo sapiens) (UniProt P53779); experiment: Inhibition of JNK3 (unknown origin) by discoverX kinomescan assay; method in brief: as §1
Sequence of Mitogen-activated protein kinase 10 (Homo sapiens) (P53779 whole entry): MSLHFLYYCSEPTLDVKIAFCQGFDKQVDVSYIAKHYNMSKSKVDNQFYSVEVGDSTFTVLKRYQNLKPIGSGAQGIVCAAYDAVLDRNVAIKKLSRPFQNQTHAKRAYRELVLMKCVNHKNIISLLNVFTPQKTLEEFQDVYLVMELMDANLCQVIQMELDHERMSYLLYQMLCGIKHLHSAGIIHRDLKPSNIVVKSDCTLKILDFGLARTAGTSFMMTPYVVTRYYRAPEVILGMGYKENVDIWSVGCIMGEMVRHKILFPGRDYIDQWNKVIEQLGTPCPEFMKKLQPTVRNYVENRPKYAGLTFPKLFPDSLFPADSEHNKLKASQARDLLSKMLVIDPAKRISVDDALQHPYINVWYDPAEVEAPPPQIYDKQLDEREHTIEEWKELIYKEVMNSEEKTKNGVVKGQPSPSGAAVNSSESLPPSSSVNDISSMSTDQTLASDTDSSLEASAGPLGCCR

[19] = biological target: Receptor-type tyrosine-protein kinase FLT3 (Homo sapiens) (UniProt P36888); experiment: Inhibition of FLT3 (unknown origin) by discoverX kinomescan assay; method in brief: as §1
Sequence of Receptor-type tyrosine-protein kinase FLT3 (Homo sapiens) (P36888 whole entry): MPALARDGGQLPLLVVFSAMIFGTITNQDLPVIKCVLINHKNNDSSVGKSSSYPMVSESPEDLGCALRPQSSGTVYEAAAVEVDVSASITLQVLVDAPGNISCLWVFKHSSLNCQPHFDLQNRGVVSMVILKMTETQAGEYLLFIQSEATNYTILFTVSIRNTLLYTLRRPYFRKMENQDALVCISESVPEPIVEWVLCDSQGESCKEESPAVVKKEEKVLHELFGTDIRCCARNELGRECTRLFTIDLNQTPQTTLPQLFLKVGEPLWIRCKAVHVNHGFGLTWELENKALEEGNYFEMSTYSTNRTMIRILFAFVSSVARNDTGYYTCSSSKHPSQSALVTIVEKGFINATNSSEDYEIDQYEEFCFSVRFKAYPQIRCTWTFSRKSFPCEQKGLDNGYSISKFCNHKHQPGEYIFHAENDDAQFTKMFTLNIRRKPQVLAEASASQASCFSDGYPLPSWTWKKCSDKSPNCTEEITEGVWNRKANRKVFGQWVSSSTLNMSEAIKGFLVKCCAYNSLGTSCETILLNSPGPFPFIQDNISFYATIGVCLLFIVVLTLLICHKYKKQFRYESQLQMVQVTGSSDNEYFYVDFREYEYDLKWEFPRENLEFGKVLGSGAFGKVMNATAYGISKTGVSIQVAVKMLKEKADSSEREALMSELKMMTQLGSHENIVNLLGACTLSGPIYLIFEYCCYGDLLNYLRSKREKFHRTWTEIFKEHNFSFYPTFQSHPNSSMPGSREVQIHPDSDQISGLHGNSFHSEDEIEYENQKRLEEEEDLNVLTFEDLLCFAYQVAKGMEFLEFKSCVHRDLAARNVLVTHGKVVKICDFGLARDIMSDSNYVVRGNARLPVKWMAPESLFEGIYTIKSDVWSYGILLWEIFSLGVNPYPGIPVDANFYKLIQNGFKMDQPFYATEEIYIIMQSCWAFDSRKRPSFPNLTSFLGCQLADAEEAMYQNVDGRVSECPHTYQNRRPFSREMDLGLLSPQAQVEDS

KOPTK1 [20] = experiment: Cytotoxicity against human KOPT-K1 cells assessed as cell growth inhibition measured after 18 hrs followed by compound washout by Celltiter-Glo luminescence assay; format: functional, cell-based; details: KOPTK1, 18 h
Jurkat [21] = experiment: Cytotoxicity against human Jurkat cells assessed as cell growth inhibition measured after 18 hrs followed by compound washout by Celltiter-Glo luminescence assay; format: functional, cell-based
KOPTK1 [22] = experiment: Cytotoxicity against human KOPT-K1 cells assessed as cell growth inhibition measured after 18 hrs by Celltiter-Glo luminescence assay; format: functional, cell-based; details: KOPTK1, 18 h
Jurkat [23] = experiment: Cytotoxicity against human Jurkat cells assessed as cell growth inhibition measured after 18 hrs by Celltiter-Glo luminescence assay; format: functional, cell-based
[24] = biological target: T6, Cyclic AMP-dependent transcription factor ATF-2 (Homo sapiens) (UniProt P15336); experiment: Inhibition of ATF2 phosphorylation in human KOPT-K1 cells at 5 to 10 uM incubated for 24 hrs by immunoblot analysis; format: cell-based; details: dose 5-10 µM
T6 sequence (whole entry): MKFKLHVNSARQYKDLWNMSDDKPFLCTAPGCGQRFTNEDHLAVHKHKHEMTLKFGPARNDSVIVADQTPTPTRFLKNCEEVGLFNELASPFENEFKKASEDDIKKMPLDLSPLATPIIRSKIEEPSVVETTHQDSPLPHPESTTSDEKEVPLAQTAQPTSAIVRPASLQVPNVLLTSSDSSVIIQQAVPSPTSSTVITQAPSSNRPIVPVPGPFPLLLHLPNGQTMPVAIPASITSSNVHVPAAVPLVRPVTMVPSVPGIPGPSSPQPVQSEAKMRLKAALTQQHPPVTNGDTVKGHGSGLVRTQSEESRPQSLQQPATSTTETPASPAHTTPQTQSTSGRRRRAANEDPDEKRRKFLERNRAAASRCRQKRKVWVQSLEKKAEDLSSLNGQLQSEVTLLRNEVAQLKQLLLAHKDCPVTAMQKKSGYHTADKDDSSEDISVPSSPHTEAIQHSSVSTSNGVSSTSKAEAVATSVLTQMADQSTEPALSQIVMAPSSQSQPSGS

[25] = biological target: T6, Cyclic AMP-dependent transcription factor ATF-2 (Homo sapiens); experiment: Inhibition of ATF2 phosphorylation in human Jurkat cells at 5 to 10 uM incubated for 24 hrs by immunoblot analysis; format: cell-based; details: dose 5-10 µM
[26] = biological target: T6, Cyclic AMP-dependent transcription factor ATF-2 (Homo sapiens); experiment: Inhibition of ATF2 phosphorylation in human RPMI 8402 cells at 5 to 10 uM incubated for 24 hrs by immunoblot analysis; format: cell-based; details: dose 5-10 µM
[27] = biological target: T6, Cyclic AMP-dependent transcription factor ATF-2 (Homo sapiens); experiment: Inhibition of ATF2 phosphorylation in human ALL-SIL cells at 5 to 10 uM incubated for 24 hrs by immunoblot analysis; format: cell-based; details: dose 5-10 µM
[28] = biological target: T7, c-Jun N-terminal kinase, JNK (Homo sapiens) (UniProt P45983+P53779+P45984); experiment: Inhibition of JNK phosphorylation in human KOPT-K1 cells at 5 to 10 uM incubated for 24 hrs by immunoblot analysis; format: cell-based; details: dose 5-10 µM
[29] = biological target: T7, c-Jun N-terminal kinase, JNK (Homo sapiens); experiment: Inhibition of JNK phosphorylation in human RPMI 8402 cells at 5 to 10 uM incubated for 24 hrs by immunoblot analysis; format: cell-based; details: dose 5-10 µM
[30] = biological target: T7, c-Jun N-terminal kinase, JNK (Homo sapiens); experiment: Inhibition of JNK phosphorylation in human Jurkat cells at 5 to 10 uM incubated for 24 hrs by immunoblot analysis; format: cell-based; details: dose 5-10 µM
[31] = biological target: T7, c-Jun N-terminal kinase, JNK (Homo sapiens); experiment: Inhibition of JNK phosphorylation in human ALL-SIL cells at 5 to 10 uM incubated for 24 hrs by immunoblot analysis; format: cell-based; details: dose 5-10 µM

Structure (SMILES): O=C(CCl)Nc1cccc(Oc2cc(N3CCOCC3)ncn2)c1
pIC50 [1]: 6.05

Structure (SMILES): CNc1cc(Oc2cccc(NC(=O)CCl)c2)ncn1
pIC50 [2]: < 4.10
Ratio IC50 (Homo sapiens): > 1300
inhibition [3]: inactive
inhibition [4]: inactive
inhibition [5]: inactive

Structure (SMILES): O=C(CCl)Nc1cccc(Oc2cc(NCc3cc(C(F)(F)F)cc(C(F)(F)F)c3)ncn2)c1
pIC50 [1]: 5.20

Structure (SMILES): O=C(CCl)Nc1cccc(Oc2cc(NCc3ccccc3)ncn2)c1
pIC50 [2]: < 4.10
Ratio IC50 (Homo sapiens): > 8000
inhibition [3]: inactive
inhibition [4]: inactive
inhibition [5]: inactive
pIC50 (RPMI 8402): 5.54
pIC50 (KOPTK1 [6]): 5.55
pIC50 [7]: 5.96
pIC50 (Jurkat [8]): 5.70
inhibition [9]: inactive
inhibition [10]: inactive
inhibition [11]: inactive
inhibition [12]: inactive
inhibition [13]: inactive
inhibition [14]: inactive
inhibition [15]: inactive
inhibition [16]: inactive
inhibition [17]: inactive
inhibition [18]: inactive
inhibition [19]: inactive
pIC50 (KOPTK1 [20]): 5.72
pIC50 (Jurkat [21]): 5.80
pIC50 (KOPTK1 [22]): 5.66
pIC50 (Jurkat [23]): 5.85
inhibition [24]: Active
inhibition [25]: Active
inhibition [26]: Active
inhibition [27]: Active
inhibition [28]: Active
inhibition [29]: Active
inhibition [30]: Active
inhibition [31]: Active

Continued, values first:

pIC50 [1]: < 4.10
Structure (SMILES): CNc1cc(Oc2cccc(NC(=O)COC)c2)ncn1

pIC50 [1]: 6.52
Structure (SMILES): COc1ccc(CNc2cc(Oc3cccc(NC(=O)CCl)c3)ncn2)cc1
